Reference: ChEMBL document CHEMBL3992564, “Design and synthesis of novel, potent and selective hypoxanthine analogs as adenosine A1 receptor antagonists and their biological evaluation” (Bioorg Med Chem, 2017)
Calls of active or inactive are those of the source. The rule behind the calls is not given here.

Legend:
[1] = Drug metabolism assessed as hydroxylation at C-8 cyclopentyl by metabolic soft spot analysis; type: physicochemical
[2] = Drug metabolism assessed as dehydration by metabolic soft spot analysis; type: physicochemical
[3] = biological target: T1, Adenosine receptor A2b (Homo sapiens) (UniProt P29275); experiment: Displacement of [3H]MRS-1754 from human adenosine A2B receptor expressed in HEK293 cell membranes at 30 uM after 90 mins relative to control
T1 sequence (whole entry): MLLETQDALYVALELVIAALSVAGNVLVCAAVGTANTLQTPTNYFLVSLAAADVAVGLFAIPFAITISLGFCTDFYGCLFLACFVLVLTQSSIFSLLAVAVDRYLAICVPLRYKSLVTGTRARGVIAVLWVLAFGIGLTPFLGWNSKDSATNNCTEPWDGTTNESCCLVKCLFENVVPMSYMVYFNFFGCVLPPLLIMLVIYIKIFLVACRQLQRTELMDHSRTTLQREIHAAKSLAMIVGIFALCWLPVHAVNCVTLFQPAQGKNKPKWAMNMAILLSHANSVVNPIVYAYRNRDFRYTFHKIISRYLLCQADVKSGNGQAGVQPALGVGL
Procedure, shortened: (§1)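 Membranes from HEK-293 cells stably transfected with human receptor, pre-treated with adenosine deaminase. Radioligands: 1 nM [3H]DPCPX (A1), 1 nM [3H]ZM241385 (A2A), 1.6 nM [3H]MRS-1754 (A2B), 2 nM [3H]HEMADO (A3). Buffers: Tris pH 7.4 (A1, A2A, A3) or pH 6.5 (A2B), with ADA. Incubated 90 min at room temperature, then filtered. Nonspecific binding defined with 100 µM NECA. Ki from 8 concentrations run in triplicate.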

[4] = biological target: T1, Adenosine receptor A2b (Homo sapiens); experiment: Displacement of [3H]MRS-1754 from human adenosine A2B receptor expressed in HEK293 cell membranes at 1 uM after 90 mins relative to control; procedure, shortened: as §1
[5] = Ratio of drug level in Wistar rat brain to plasma at 5 mg/kg, po via gavage measured at 4 hrs post dose by LC-Ms/MS analysis; type: ADME, organism-based; conditions: read-out: BPR
Procedure, shortened: (§2)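 Male Wistar rats, fasted overnight and for 2 h after dosing, given an oral solution at 5 mg/kg (0.5 mg/mL). Vehicle: NMP 10% with Labrasol 30% or PEG-400 20%, in citrate buffer […]. Blood and brain were taken at discrete time points, n = 2 per time point. Brain was homogenized 1:2 in PBS. Samples were precipitated with acetonitrile and run on LC-MS/MS; LLOQ 10 ng/mL.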

[6] = Ratio of drug level in Wistar rat brain to plasma at 5 mg/kg, po via gavage measured at 1 hr post dose by LC-Ms/MS analysis; type: ADME, organism-based; conditions: read-out: BPR; procedure, shortened: as §2
[7] = Ratio of drug level in Wistar rat brain to plasma at 5 mg/kg, po via gavage measured at 2 hrs post dose by LC-Ms/MS analysis; type: ADME, organism-based; conditions: read-out: BPR; procedure, shortened: as §2
Rattus norvegicus = experiment: Kaliuretic activity in Wistar rat at 3 to 30 mg/kg, po via gavage measured after 4 hrs; type: functional, organism-based
Procedure, shortened: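 Male Wistar rats (250-300 g, n = 6) dosed orally at 5 mL/kg. Vehicles: DMAC 5%/NaOH/saline, or NMP 10%/PEG-400 20%/saline pH 12.0. Rats were then kept singly in metabolic cages without food or water for 4 h. Urine volume, Na+ and K+ were measured with a biochemistry analyser.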

Adenosine receptor A3 = biological target: T2, Adenosine receptor A3 (Homo sapiens, UniProt P0DMS8); experiment: Displacement of [3H]HEMADO from human adenosine A3 receptor expressed in HEK293 cell membranes after 90 mins; procedure, shortened: as §1
T2 sequence (P0DMS8 whole entry): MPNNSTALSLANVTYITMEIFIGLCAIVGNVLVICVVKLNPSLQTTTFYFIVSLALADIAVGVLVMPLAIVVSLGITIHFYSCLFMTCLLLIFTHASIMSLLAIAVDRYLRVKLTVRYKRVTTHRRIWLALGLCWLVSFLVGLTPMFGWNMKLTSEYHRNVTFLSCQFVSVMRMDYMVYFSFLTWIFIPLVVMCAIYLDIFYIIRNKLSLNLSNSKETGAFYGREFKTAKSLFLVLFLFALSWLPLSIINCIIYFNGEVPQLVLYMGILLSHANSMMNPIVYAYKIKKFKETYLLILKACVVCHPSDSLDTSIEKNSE

For `CCCn1c(Oc2cccnc2C)nc2nc(C3CCCC3)[nH]c2c1=O`, which Drug metabolism [1] is on record?
The Drug metabolism was “Metabolite_Detected”.

What about the Drug metabolism [2] of the same molecule?
The Drug metabolism was “Metabolite_Detected”.

And the inhibition [3]?
Its inhibition is 91%.

What about the inhibition [4] of the same molecule?
Its inhibition is 49%.

Which Kp at 4 h [5] does the source give for `CCCn1c(Oc2ccc(F)c(F)c2)nc2nc(C3CCCC3)[nH]c2c1=O` here?
The Kp at 4 h was 0.05.

And the Kp at 1 h [6]?
Its Kp at 1 h is 0.05.

What about the Kp at 2 h [7] of the same molecule?
Its Kp at 2 h is 0.05.

And the Activity (Rattus norvegicus)?
The Activity was “Active”.

What about the IC50 (Adenosine receptor A3) of the same molecule?
The IC50 was > 10 µM.
